Experimental data: ChEMBL document CHEMBL2040781, “Design, synthesis, and biological evaluation of chromone-based p38 MAP kinase inhibitors” (J Med Chem, 2011)
Activity calls are given as the source filed them. The calls are words filed in the database; no cut-off is given here.

Columns and labels:
[1] = target: Serine/threonine-protein kinase 10 (Homo sapiens) (UniProt O94804); experiment: Inhibition of human LOK assessed as remaining activity at 0.8 uM after 40 mins by scintillation counting
[2] = tested on: MCF7; experiment: Potentiation of doxorubicin-mediated cytotoxicity in human MCF7 cells at 1 uM after 4 hrs by prestoblue cell viability assay; assay type: functional, cell-based
[3] = target: Tyrosine-protein kinase ABL1 (Homo sapiens) (UniProt P00519); experiment: Inhibition of human Abl assessed as remaining activity at 0.8 uM after 40 mins by scintillation counting
[4] = target: cGMP-dependent protein kinase 1 (Homo sapiens) (UniProt Q13976); experiment: Inhibition of human PKG1alpha assessed as remaining activity at 0.8 uM after 40 mins by scintillation counting
Sequence of cGMP-dependent protein kinase 1 (Homo sapiens) (Q13976 whole entry): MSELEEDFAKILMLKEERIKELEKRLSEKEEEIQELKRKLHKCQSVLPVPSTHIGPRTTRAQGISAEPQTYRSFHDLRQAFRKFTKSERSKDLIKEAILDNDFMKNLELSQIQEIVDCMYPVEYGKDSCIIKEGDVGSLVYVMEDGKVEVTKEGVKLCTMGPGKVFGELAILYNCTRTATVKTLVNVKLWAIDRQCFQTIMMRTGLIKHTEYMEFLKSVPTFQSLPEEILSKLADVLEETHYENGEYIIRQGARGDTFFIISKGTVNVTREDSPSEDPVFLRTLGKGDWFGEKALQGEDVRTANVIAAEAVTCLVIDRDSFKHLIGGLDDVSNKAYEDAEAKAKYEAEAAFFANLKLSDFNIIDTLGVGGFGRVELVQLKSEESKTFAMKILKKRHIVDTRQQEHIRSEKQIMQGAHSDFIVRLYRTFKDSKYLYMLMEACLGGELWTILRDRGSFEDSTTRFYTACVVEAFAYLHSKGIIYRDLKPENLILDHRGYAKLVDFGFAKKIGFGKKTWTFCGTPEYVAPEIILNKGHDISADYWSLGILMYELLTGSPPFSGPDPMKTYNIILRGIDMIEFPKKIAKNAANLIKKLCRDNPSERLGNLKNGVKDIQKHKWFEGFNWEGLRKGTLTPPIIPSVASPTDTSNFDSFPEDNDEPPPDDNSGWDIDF

[5] = target: Interleukin-1 receptor-associated kinase 4 (Homo sapiens) (UniProt Q9NWZ3); experiment: Inhibition of human IRAK4 assessed as remaining activity at 0.8 uM after 40 mins by scintillation counting
Sequence of Interleukin-1 receptor-associated kinase 4 (Homo sapiens) (Q9NWZ3 whole entry): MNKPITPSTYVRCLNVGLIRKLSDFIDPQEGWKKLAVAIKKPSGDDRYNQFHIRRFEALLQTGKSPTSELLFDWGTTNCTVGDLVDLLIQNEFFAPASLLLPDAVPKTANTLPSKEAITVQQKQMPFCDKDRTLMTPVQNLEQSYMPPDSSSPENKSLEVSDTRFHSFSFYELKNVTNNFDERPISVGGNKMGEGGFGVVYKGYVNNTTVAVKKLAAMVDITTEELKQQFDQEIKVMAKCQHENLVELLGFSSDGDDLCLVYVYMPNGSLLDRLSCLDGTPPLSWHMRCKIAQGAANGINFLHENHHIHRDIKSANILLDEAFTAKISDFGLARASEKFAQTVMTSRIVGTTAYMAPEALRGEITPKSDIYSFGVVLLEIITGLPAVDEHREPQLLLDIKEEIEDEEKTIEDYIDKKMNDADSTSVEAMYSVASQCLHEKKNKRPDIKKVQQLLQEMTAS

[6] = tested on: MCF7; experiment: Potentiation of anisomycin-mediated cytotoxicity in human MCF7 cells at 1 uM after 4 hrs by prestoblue cell viability assay; assay type: functional, cell-based
[7] = target: Aurora kinase A (Homo sapiens) (UniProt O14965); experiment: Inhibition of human Aurora-A assessed as remaining activity at 0.8 uM after 40 mins by scintillation counting
Sequence of Aurora kinase A (Homo sapiens) (O14965 whole entry): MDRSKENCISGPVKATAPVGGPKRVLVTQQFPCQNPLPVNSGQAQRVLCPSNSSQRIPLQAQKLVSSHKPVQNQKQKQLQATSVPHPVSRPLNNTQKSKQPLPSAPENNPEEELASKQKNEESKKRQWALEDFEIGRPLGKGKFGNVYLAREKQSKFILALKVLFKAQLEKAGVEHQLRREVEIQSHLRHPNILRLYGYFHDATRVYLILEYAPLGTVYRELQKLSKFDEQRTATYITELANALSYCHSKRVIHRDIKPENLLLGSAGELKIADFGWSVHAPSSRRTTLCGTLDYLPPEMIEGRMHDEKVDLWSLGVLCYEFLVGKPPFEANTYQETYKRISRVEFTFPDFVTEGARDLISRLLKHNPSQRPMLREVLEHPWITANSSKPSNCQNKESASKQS

[8] = target: Cyclin-dependent kinase 7/ cyclin H (Homo sapiens) (UniProt P51946+P50613); experiment: Inhibition of human CDK7/cyclinH/MAT1 assessed as remaining activity at 0.8 uM after 40 mins by scintillation counting; assay type: protein-complex assay
[9] = target: Tyrosine-protein kinase Fyn (Homo sapiens) (UniProt P06241); experiment: Inhibition of human Fyn assessed as remaining activity at 0.8 uM after 40 mins by scintillation counting
[10] = target: Platelet-derived growth factor receptor beta (Homo sapiens) (UniProt P09619); experiment: Inhibition of human PDGFRbeta assessed as remaining activity at 0.8 uM after 40 mins by scintillation counting
[11] = target: ALK tyrosine kinase receptor (Homo sapiens) (UniProt Q9UM73); experiment: Inhibition of human ALK assessed as remaining activity at 0.8 uM after 40 mins by scintillation counting
[12] = target: Tyrosine-protein kinase receptor TYRO3 (Homo sapiens) (UniProt Q06418); experiment: Inhibition of human Rse assessed as remaining activity at 0.8 uM after 40 mins by scintillation counting
[13] = target: Casein kinase I isoform gamma-1 (Homo sapiens) (UniProt Q9HCP0); experiment: Inhibition of human CK1gamma1 assessed as remaining activity at 0.8 uM after 40 mins by scintillation counting
Sequence of Casein kinase I isoform gamma-1 (Homo sapiens) (Q9HCP0 whole entry, looked up, canonical isoform): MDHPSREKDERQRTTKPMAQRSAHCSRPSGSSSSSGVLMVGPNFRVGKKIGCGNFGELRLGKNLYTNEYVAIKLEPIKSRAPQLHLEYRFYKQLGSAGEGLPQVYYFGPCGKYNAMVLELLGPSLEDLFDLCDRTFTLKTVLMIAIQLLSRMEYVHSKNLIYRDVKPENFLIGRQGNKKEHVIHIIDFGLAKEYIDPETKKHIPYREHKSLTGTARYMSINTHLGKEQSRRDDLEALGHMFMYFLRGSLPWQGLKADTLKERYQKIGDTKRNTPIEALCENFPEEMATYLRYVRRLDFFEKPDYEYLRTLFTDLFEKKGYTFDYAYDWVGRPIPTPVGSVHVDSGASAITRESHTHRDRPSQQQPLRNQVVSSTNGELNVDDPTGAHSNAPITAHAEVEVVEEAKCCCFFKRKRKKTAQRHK

[14] = target: Serine/threonine-protein kinase 4 (Homo sapiens) (UniProt Q13043); experiment: Inhibition of human MST1 assessed as remaining activity at 0.8 uM after 40 mins by scintillation counting
[15] = target: Serine/threonine-protein kinase Nek2 (Homo sapiens) (UniProt P51955); experiment: Inhibition of human NEK2 assessed as remaining activity at 0.8 uM after 40 mins by scintillation counting
[16] = target: Mitogen-activated protein kinase kinase kinase 7 (TAK1) (Homo sapiens) (UniProt O43318); experiment: Inhibition of human TAK1 assessed as remaining activity at 0.8 uM after 40 mins by scintillation counting
[17] = target: Mitogen-activated protein kinase 12 (Homo sapiens) (UniProt P53778); experiment: Inhibition of human SAPK3 assessed as remaining activity at 0.8 uM after 40 mins by scintillation counting
[18] = organism: Homo sapiens; experiment: Inhibition of human PKA assessed as remaining activity at 0.8 uM after 40 mins by scintillation counting
[19] = target: Ribosomal protein S6 kinase alpha-4 (Homo sapiens) (UniProt O75676); experiment: Inhibition of human MSK2 assessed as remaining activity at 0.8 uM after 40 mins by scintillation counting
[20] = target: Ribosomal protein S6 kinase beta-1 (Homo sapiens) (UniProt P23443); experiment: Inhibition of human p70S6K assessed as remaining activity at 0.8 uM after 40 mins by scintillation counting
[21] = tested on: MDA-MB-436; experiment: Antiproliferative activity against human MDA-MB-436 cells at 1 uM after 4 hrs by prestoblue cell viability assay; assay type: functional, cell-based
[22] = target: Mitogen-activated protein kinase 8 (Homo sapiens) (UniProt P45983); experiment: Inhibition of human JNK1alpha1 assessed as remaining activity at 0.8 uM after 40 mins by scintillation counting
[23] = target: RAC-alpha serine/threonine-protein kinase (Homo sapiens) (UniProt P31749); experiment: Inhibition of human PKBalpha assessed as remaining activity at 0.8 uM after 40 mins by scintillation counting
Sequence of RAC-alpha serine/threonine-protein kinase (Homo sapiens) (P31749 whole entry): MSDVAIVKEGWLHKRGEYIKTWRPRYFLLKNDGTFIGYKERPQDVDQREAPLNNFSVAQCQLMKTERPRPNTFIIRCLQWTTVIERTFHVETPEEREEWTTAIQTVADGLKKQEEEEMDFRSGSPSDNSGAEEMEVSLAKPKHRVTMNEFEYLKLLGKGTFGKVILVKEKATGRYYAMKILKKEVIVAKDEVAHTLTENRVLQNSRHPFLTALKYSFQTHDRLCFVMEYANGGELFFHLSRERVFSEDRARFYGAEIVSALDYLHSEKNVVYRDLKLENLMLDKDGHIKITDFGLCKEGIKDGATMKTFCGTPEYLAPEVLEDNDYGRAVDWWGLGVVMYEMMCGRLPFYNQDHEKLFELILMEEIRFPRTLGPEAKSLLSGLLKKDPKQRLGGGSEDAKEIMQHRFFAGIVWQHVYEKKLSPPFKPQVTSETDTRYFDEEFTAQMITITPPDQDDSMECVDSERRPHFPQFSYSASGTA

[24] = target: Ephrin type-A receptor 5 (Homo sapiens) (UniProt P54756); experiment: Inhibition of human EphA5 assessed as remaining activity at 0.8 uM after 40 mins by scintillation counting
[25] = target: 5'-AMP-activated protein kinase catalytic subunit alpha-1 (Homo sapiens) (UniProt Q13131); experiment: Inhibition of human AMPKalpha1 assessed as remaining activity at 0.8 uM after 40 mins by scintillation counting
Sequence of 5'-AMP-activated protein kinase catalytic subunit alpha-1 (Homo sapiens) (Q13131 whole entry, looked up): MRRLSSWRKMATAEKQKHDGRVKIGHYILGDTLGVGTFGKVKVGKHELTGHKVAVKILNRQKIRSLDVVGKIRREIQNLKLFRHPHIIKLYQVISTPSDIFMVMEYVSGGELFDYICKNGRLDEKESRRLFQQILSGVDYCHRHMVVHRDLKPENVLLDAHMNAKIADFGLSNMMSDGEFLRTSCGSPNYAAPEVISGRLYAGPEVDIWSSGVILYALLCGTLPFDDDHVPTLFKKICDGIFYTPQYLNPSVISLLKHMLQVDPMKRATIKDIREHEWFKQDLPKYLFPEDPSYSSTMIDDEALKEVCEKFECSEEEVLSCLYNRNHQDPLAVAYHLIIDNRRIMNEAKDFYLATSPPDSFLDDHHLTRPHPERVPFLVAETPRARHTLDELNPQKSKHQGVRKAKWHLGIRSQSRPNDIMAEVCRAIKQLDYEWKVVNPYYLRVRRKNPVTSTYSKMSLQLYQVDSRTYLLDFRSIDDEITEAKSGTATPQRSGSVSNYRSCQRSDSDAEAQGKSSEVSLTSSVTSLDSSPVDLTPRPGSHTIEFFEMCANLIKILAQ

[26] = target: Dual specificity mitogen-activated protein kinase kinase 1 (Homo sapiens) (UniProt Q02750); experiment: Inhibition of human MEK1 assessed as remaining activity at 0.8 uM after 40 mins by scintillation counting
Sequence of Dual specificity mitogen-activated protein kinase kinase 1 (Homo sapiens) (Q02750 whole entry): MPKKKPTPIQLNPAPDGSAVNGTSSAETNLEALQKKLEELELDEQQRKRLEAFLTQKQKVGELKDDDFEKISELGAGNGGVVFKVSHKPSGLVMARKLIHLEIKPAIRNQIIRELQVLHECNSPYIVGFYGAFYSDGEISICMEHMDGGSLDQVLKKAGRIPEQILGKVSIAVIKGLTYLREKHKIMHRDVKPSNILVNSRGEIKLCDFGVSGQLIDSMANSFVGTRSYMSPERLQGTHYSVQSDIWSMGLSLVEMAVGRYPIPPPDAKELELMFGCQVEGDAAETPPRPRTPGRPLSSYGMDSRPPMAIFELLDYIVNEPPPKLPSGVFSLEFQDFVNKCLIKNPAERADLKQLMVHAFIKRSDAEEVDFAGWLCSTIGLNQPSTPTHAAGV

[27] = target: RAF proto-oncogene serine/threonine-protein kinase (Homo sapiens) (UniProt P04049); experiment: Inhibition of human RAF assessed as remaining activity at 0.8 uM after 40 mins by scintillation counting
[28] = target: Serine/threonine-protein kinase 17A (Homo sapiens) (UniProt Q9UEE5); experiment: Inhibition of human DRAK1 assessed as remaining activity at 0.8 uM after 40 mins by scintillation counting
[29] = target: Tyrosine-protein kinase JAK2 (Homo sapiens) (UniProt O60674); experiment: Inhibition of human JAK2 assessed as remaining activity at 0.8 uM after 40 mins by scintillation counting
[30] = target: Mitogen-activated protein kinase 10 (Homo sapiens) (UniProt P53779); experiment: Inhibition of human JNK3 assessed as remaining activity at 0.8 uM after 40 mins by scintillation counting
[31] = target: T1, Mitogen-activated protein kinase 14 (Homo sapiens, UniProt Q16539); experiment: Inhibition of p38alpha MAPK after 40 mins by scintillation counting
T1 sequence (Q16539 whole entry): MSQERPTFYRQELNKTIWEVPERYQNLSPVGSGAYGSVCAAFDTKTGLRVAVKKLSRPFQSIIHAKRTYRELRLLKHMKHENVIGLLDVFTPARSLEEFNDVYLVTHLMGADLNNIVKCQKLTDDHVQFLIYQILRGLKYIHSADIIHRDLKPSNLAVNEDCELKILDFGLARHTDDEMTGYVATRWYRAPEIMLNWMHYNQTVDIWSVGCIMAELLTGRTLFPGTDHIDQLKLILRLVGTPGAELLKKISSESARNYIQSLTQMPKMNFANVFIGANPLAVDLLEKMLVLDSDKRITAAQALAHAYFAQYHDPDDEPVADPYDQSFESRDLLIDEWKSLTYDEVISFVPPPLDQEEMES

[32] = target: Dual specificity mitogen-activated protein kinase kinase 7 (Homo sapiens) (UniProt O14733); experiment: Inhibition of human MKK7beta assessed as remaining activity at 0.8 uM after 40 mins by scintillation counting
[33] = tested on: MCF7; experiment: Effect on p38alpha protein level in human MCF7 cells; assay type: functional, cell-based
[34] = target: T1, Mitogen-activated protein kinase 14; experiment: Inhibition of p38alpha phosphorylation in human MCF7 cells at 0.5 to 10 uM after 30 mins by SDS PAGE analysis; assay type: cell-based
Outline: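 MCF-7 cells were preincubated with compound for 30 min, then stimulated with 10 μg/mL anisomycin for another 30 min. Total cell lysates were resolved by SDS-PAGE and immunoblotted for phosphorylated ATF2, p38 and HSP27, with tubulin as the loading control.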

Sequence of Serine/threonine-protein kinase 10 (Homo sapiens) (O94804 whole entry, looked up): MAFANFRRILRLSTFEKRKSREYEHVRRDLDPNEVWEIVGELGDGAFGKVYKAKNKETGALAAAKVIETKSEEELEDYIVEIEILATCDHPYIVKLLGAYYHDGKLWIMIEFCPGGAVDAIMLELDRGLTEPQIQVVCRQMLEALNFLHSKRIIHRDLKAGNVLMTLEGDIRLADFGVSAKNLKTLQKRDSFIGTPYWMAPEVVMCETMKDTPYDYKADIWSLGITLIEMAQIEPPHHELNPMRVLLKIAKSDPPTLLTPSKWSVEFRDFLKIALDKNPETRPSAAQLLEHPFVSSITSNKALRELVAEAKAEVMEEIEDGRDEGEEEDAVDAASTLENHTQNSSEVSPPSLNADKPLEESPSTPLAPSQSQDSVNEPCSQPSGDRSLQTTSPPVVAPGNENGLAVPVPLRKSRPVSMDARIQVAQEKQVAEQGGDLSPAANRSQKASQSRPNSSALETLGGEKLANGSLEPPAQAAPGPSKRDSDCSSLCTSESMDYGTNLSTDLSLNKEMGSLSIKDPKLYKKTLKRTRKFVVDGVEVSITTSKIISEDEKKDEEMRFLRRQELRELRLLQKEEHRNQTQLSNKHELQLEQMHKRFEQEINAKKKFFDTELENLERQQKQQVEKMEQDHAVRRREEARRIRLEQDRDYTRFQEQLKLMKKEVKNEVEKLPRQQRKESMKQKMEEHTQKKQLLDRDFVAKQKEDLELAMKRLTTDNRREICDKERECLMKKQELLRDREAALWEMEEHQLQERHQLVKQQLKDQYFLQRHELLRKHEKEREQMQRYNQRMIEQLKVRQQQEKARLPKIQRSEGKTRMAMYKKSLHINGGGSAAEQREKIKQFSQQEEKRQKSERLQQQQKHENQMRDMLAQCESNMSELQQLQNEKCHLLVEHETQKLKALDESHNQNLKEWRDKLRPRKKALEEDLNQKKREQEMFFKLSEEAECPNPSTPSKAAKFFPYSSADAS

| Activity [1] | Activity [3] | Activity [4] | Activity [5] | Activity [7] | Activity [8] | Activity [9] | Activity [10] | Activity [11] | Activity [12] | Activity [13] | Activity [14] | Activity [15] | Activity [16] | Activity [17] | Activity [18] | Activity [19] | Activity [20] | Compound | Activity [2] | Activity [6] | other results |
| --- | --- | --- | --- | --- | --- | --- | --- | --- | --- | --- | --- | --- | --- | --- | --- | --- | --- | --- | --- | --- | --- |
| 102% | 111% | 104% | 91% | 104% | 100% | 100% | 107% | 88% | 98% | 94% | 99% | 98% | 97% | 96% | 114% | 89% | 102% | CC(C)Nc1cc(-c2oc3ccccc3c(=O)c2-c2ccc(F)cc2)ccn1 | inactive | inactive | Activity [21]: inactive; Activity [22]: 84%; Activity [23]: 100%; Activity [24]: 103%; Activity [25]: 97%; Activity [26]: 99%; Activity [27]: 73%; Activity [28]: 107%; Activity [29]: 109%; Activity [30]: 21%; IC50 [31]: 0.017 µM; Activity [32]: 120% |
| 94% | 106% | 102% | 95% | 107% | 101% | 103% | 105% | 91% | 91% | 97% | 93% | 98% | 103% | 97% | 118% | 95% | 102% | O=c1c(-c2ccc(F)cc2)c(-c2ccnc(NC3CCCCC3)c2)oc2ccccc12 | inactive | inactive | Activity [33]: inactive; Activity [21]: inactive; Activity [22]: 96%; Activity [23]: 107%; Activity [24]: 104%; Activity [25]: 102%; Activity [26]: 104%; Activity [27]: 83%; inhibition [34]: Active; Activity [28]: 111%; Activity [29]: 102%; Activity [30]: 24%; IC50 [31]: 0.034 µM; Activity [32]: 99% |
